# Screening data: PubChem, Broad Institute
# EWS-Fli block – blocks EWS/Fli oncoprotein-driven transcription; A673 NR0B1-luciferase reporter, viability-normalised; inhibition, % at 12.6 µM; 0.67% of 350,000 active;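 active = mean inhibition of at least 50% after viability correction, with every replicate also passing that limit; inconclusive = mean reaches 50% but only one of two replicates passes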;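 note: firefly luciferase signal divided by Alamar Blue viability fluorescence both relative to DMSO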
# HIV Env fusion – blocks HIV Env-driven cell-cell fusion; HeLa-JRFL Env/CEM21 cell fusion, luciferase; inhibition, % at 12.3 µM; 1.1% of 360,000 active;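 active = mean replicate inhibition score of at least 50 and every replicate individually at or above 50; inconclusive = only one of the two criteria met; inactive = mean below 50 and not all replicates reaching 50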;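 note: 0% = plate neutral controls and 100% = maraviroc near 300 nM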
# PGC1a acetyl inh – lowers PGC1a acetylation signal in U2OS cells; inhibition, % at 15.6 µM; 0.17% of 350,000 active; AlphaScreen anti-acetyl-lysine; with virally co-expressed GCN5 acetyltransferase;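 active = every replicate shows inhibition of at least 40%; inconclusive = mean inhibition at least 40% but some replicate below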;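 note: 0% = neutral control wells and 100% = positive control wells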
# PAX8 reporter – inhibitors of PAX8 transcriptional activity in RMG-I cells. RMG-I TPO-luciferase reporter, SteadyGlo, 24 h. inhibition, % at 12.6 µM. 1.2% of 360,000 active. AID 652154;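 active = mean replicate inhibition at least 60% with every replicate also reaching 60%; inconclusive = only one of the two criteria is met; inactive = mean below 60% and not all replicates reaching 60%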;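 note: luciferase light reporting Pax8 driven TPO promoter activity; plate controls were median of neutral control wells for no effect and mitoxantrone controls for full effect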
# FN deposit inh – fibronectin deposition inhibition; 0.086% of 350,000 active; AH1F fibroblasts, Alexa488-fibronectin deposition fluorescence, overnight; inhibition, % at 12.6 µM;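 active = mean inhibition across replicates of 30% or more, regardless of how many single replicates reach that level; inconclusive = mean under 30% yet at least half of replicates reach 30%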;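 note: positive control wells lacked labelled fibronectin entirely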
#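 test system = AH1F fibroblasts assembling fluorescent fibronectin matrix | quantity = 10000 AH1F cells per well | buffer or medium = DMEM plus 2% serum, read in PBS | doses = single dose, pinned | incubation = 1 h cell attachment, overnight exposure to compound and label | detection = fluorescence at 485 nm excitation, 525 nm emission | read-out basis = inhibition from reduced deposited-fibronectin fluorescence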
# FGF22 binding – FGF22 (human) thermal shift binding | recombinant FGF22 thermal shift, SYPRO orange fluorescence; percent of sucrose octasulfate shift, DMSO zero | 1.5% of 340,000 active | activity (Tm shift, normalised), % at 9.99 µM;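 active = mean Tm shift, scaled 0 neutral to 100 positive control, at about 1.3% or above, every replicate too, limit read from the data; inconclusive = no clear call, values can overlap the other calls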
# Target sequence (Q9HCT0 whole entry, looked up): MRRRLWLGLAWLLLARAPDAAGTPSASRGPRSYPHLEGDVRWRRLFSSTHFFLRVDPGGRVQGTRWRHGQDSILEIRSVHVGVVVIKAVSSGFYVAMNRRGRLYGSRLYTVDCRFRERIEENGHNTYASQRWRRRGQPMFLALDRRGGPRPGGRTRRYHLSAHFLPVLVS
# * hit, by the source's call; ? = inconclusive; / = no result shown; [ ] = dose if it differs, or a comment. Rows were chosen to be rich in hits. Some 3.1% of all compounds tested hit in one or more screens of this group.
SMILES,EWS-Fli block,HIV Env fusion,PGC1a acetyl inh,PAX8 reporter,FN deposit inh,FGF22 binding
C[C@H](CO)N1C[C@H](C)[C@H](CN(C)S(=O)(=O)c2ccc(F)cc2)OCCCC[C@H](C)Oc2ccc(NC(=O)c3ccccc3)cc2C1=O,3,-9[16.7 µM],1,7,11,0
COc1cc(C=O)ccc1O,6,/,/,-16,5,0
COc1ccc(OCCNC2CCCC2)cc1,-2,-8,/,-7,-3,0
CCOC(=O)c1cccc(NC(=O)CCNS(=O)(=O)c2cc(Br)cnc2N)c1,-13,1,11,-21,9,0
O=C(/C=C\Nc1cccc(F)c1)c1cccs1,/,/,13,/,/,/
CC(=O)Nc1ccc(S(=O)(=O)c2ccnc3cc(Cl)ccc23)cc1,4,-2,/,110*,11,0
Cc1nc(=S)c2c([nH]1)-c1ccccc1CC21CCCCC1,54*,1,1,-18,0,0
Cc1ccc[n+](CC(=O)c2ccc(NC(=O)c3ccccc3)cc2)c1,2,-2,/,14,7,44*
CC(=O)N1CCCN(Cc2cn(-c3ccc(C)cc3)nc2-c2ccc(F)cc2)CC1,6,4,/,-4,-5,43*
CC(C)NC(=O)N1[C@H](CO)[C@@H]2c3ccccc3N(C(=O)c3ccncc3)C[C@@H]21,3,/,-3,-22,/,-1
CO[C@@H]1CN(C)C(=O)c2cc(NC(=O)C3CC3)ccc2OC[C@H](C)N(C(=O)C2CCCCC2)C[C@@H]1C,0,/,-11,/,-8,-1
CCC1(c2ccccc2)NC(=O)N(CC(=O)Nc2cc(S(=O)(=O)N3CCCCC3)ccc2OC(C)C)C1=O (stereo unspecified),12,98*,-4,25,-6,0
CO[C@H]1CN(C)C(=O)c2ccc(NC(=O)C3CCC3)cc2OC[C@H](C)N(CC2CCCCC2)C[C@@H]1C,-5,92*[16.7 µM],-14,16,-1,1
CCCNC(=O)Nc1ccc2c(c1)OC[C@H](C)N(Cc1cccnc1)C[C@H](C)[C@@H](OC)CN(C)C2=O,-4,-15[16.7 µM],1,/,6,1
C[C@H]1CN([C@@H](C)CO)C(=O)c2cc(NS(=O)(=O)c3cn(C)cn3)ccc2O[C@@H]1CN(C)S(=O)(=O)c1cccs1,3,/,-4,/,/,0
CN(C)C(=O)C[C@H]1CC[C@H]2[C@@H](COC[C@@H](O)CN2CC2CCCCC2)O1,-1,8[16.7 µM],4,0,-3,0
Cc1ccc(CN2CCN(Cc3cnc(C)s3)CC2CCO)o1 (stereo unspecified),5,5,/,-12,5,44*
COc1ccc(C(=O)NCCc2c[nH]c3ccccc23)cc1,-87,-72,/,-182,-3,0
O=[N+]([O-])c1ccc2nc(SCc3cn4cc(Cl)ccc4n3)[nH]c2c1,/,112*,/,6,-3,/
COC(=O)c1cccc(-c2noc(-c3ccccc3F)n2)c1,90*,13,4,46,9,0
O=[N+]([O-])c1ccc(Cl)c(S(=O)(=O)Nc2ccc(-c3ccc(N4CCOCC4)nn3)cc2)c1,6,5,/,-7,4,0
C[C@H]1CN([C@@H](C)CO)C(=O)c2cccc(NC(=O)C3CCCCC3)c2O[C@H]1CN(C)S(C)(=O)=O,-2,62*[16.7 µM],/,4,-12,0
O=C(Nc1ccc(F)cc1)N[C@@H]1CC[C@H](CCn2cc(-c3ccc(F)cc3)nn2)O[C@@H]1CO,12,11[16.7 µM],-4,11,/,0
COc1ccc(C(CCNCc2ccc(OC(C)C)cc2)c2ccccc2OC)cc1 (stereo unspecified),58*,3,-16,15,-4,0
C[C@@H]1CCCCO[C@H](CN(C)C(=O)CCCN(C)C)[C@@H](C)CN([C@@H](C)CO)C(=O)c2cc(NC(=O)Nc3cccc4ccccc34)ccc2O1,0,-2[16.7 µM],-1,-6,/,0
SMILES,EWS-Fli block,HIV Env fusion,PGC1a acetyl inh,PAX8 reporter,FN deposit inh,FGF22 binding
CCCN1[C@@H]2c3ccc(-c4cccc(F)c4)c(=O)n3C[C@@H]2[C@@H](CO)[C@@H]1C(=O)N(C)C,-1,/,5,7,/,0
CC(C)CSc1n[nH]c(=S)s1,2,-3,/,17,2,43*
C[C@@H]1CN([C@H](C)CO)C(=O)c2cccc(NC(=O)NC3CCCCC3)c2O[C@@H]1CN(C)CC1CC1,-4,1[16.7 µM],10,-38,/,0
COc1ccc2nc(Nc3nc(CSc4nc5ccccc5[nH]4)cc(=O)[nH]3)nc(C)c2c1,/,86*,-4,29,-10,0
O=C(Nc1ccccc1F)N1C[C@@H]2[C@H](c3ccccc31)[C@H](CO)N2C(=O)C1CC1,-42,/,2,-60,30*,0
COc1ccc(-c2cn[nH]c2-c2ccc(OCc3ccc([N+](=O)[O-])cc3)cc2O)cc1,0,73*,/,-15,-5,0
CCCNC(=O)C[C@@H]1CC[C@H]2[C@@H](COc3ccc(NC(=O)NCCC)cc3C(=O)N2C)O1,-6,/,6,/,-10,/
Fc1ccc(-c2ncc3ccccn23)cc1,-25,-11,-8,-26,/,0
Cc1noc(C)c1NC(=O)N[C@H]1CC[C@H](CC(=O)NCc2ccc(Cl)c(Cl)c2)O[C@@H]1CO,-2,2[16.7 µM],0,-10,10,0
CCCCC1(C)OC(=O)C(=Cc2ccc(-c3ccc(Cl)c(C(=O)O)c3)o2)C(=O)O1 (stereo unspecified),-6,-1,/,-17,-2,3.8*
COc1cccc(-c2ccc3c(c2)[C@H]2[C@H](CCN2S(=O)(=O)c2ccc(F)cc2)[C@@H](CO)N3C)c1,11,/,-32,67*,-1,0
COc1ccc(N2C(=O)C3C4c5ccccc5C(C=Nc5ccc(C)cc5C)(c5ccccc54)C3C2=O)cc1 (stereo unspecified),/,-45,0,65*,/,/
COc1ccc(C(=O)COC(=O)C2CCCN2C(=O)C23CC4CC(CC(C4)C2)C3)cc1 (stereo unspecified),-7,-8,/,9,8,43*
Cc1ccccc1Cn1c(=O)n(-c2ccccc2)c(=O)c2ccc(C(=O)NCc3ccco3)cc21,-4,19,2,-15,-2,0
COC(=O)C1=C(C)NC2=C(C(=O)CCC2)C1c1cn(Cc2ccc(Cl)cc2Cl)nc1-c1ccccc1 (stereo unspecified),/,110*,-8,/,0,/
COc1cc(/C=N/NC(=O)c2ccc(O)cc2)ccc1Oc1ccc([N+](=O)[O-])cn1,-2,-2,/,18,11,44*
